Screening data: PubChem BioAssay, The Scripps Research Institute Molecular Screening Center
TAAR1 antagonist: antagonists of human TAAR1. Q96RJ0. CHO RD-HGA16 TAAR1, Fluo-8 calcium fluorescence, antagonist. inhibition, % at 3 µM. actives 1.5% (n = 360,000);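 active = inhibition above a per-plate cutoff, the mean inhibition of test compounds on that plate plus 3 SD, cut at about 49% in these data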
Target sequence (Q96RJ0 whole entry, looked up): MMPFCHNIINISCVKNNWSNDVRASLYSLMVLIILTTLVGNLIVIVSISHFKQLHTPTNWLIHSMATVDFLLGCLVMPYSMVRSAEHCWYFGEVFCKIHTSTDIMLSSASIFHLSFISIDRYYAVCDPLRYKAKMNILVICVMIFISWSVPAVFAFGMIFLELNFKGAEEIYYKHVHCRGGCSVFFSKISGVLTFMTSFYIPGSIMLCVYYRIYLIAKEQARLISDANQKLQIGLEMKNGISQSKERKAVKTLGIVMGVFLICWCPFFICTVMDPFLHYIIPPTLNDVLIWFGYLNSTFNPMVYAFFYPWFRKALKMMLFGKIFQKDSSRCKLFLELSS
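Assay system: RD-HGA16 CHO cells with stable hTAAR1 and Gα16 / Reagent: EC80 β-phenethylamine stimulus / Doses: 3 µM, single point / Timing: dye loading 75 min at 37 °C, then 30 min room temperature / Measured by: Fluo-8 intracellular calcium dye fluorescence, real-time kinetic reads / Controls: vehicle wells and EC80 agonist wells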
CHO parental Ca: signal in parental CHO cells, OX1R antagonist counter-screen; parental CHO-K1, ATP-induced calcium, Fluo-8 fluorescence; inhibition, % at 5.6 µM; actives 0.63% (n = 330,000);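 active = inhibition above that plate's mean sample inhibition plus 3 SD, cut at about 26% in these data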
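Assay system: parental CHO cells; Read-out basis: percent inhibition of ATP-evoked calcium rise, normalized to controls; Benchmarks: ATP and no-ATP DMSO wells; Compound dosing: single nominal dose of 5.6 µM per compound; Signal: Fluo-8 calcium dye fluorescence; Also added: ATP as calcium-mobilizing challenge; Repeats: singlicate.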
GalR3 antag: antagonists of human GalR3. HEK293 GalR3-CNG cAMP membrane potential fluorescence; galR3 body fused to GalR1 C-terminus. O60755. inhibition, % at 3 µM. actives 0.44% (n = 360,000);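 active = inhibition above the screen-wide average plus 3 SD, cut at about 13% in these data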;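 note: forskolin and galanin both at EC90 stimulate the cells; cAMP rise reported by CNG channel membrane potential dye signal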
OX1R antag-1: antagonists of human orexin 1 receptor (OX1R); O43613; OX1R-expressing cells, FRET antagonist read-out; inhibition, % at 6.6 µM; actives 1.8% (n = 330,000); AID 485270; in the data active = inhibition mostly above about 38%, no sharp cut-off; inactive = mostly below about 40%
TAAR1 agonist: human TAAR1 agonism. actives 0.99% (n = 360,000). activation, % at 3 µM. CHO RD-HGA16 TAAR1, Fluo-8 calcium fluorescence; vehicle wells 0%, saturating PEA agonist 100%. Q96RJ0;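 active = activation above the mean activation of all test compounds in the run plus 3 SD, cut at about 38% in these data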
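Assay system – CHO-derived RD-HGA16 cells with stable Gα16 and human TAAR1 · Compound dosing – one-point dosing at 3 µM (nominal) · Incubation – 17-24 h seeding, 75 min 37 °C dye, 30 min RT · Measured by – kinetic Fluo-8 calcium fluorescence · Control set – DMSO vehicle as 0%, PEA at EC100 as 100% · Repeats – single well for each compound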
OX1R antag-2: blocks the human orexin 1 receptor. CHO/OX1R cells, Fluo-8 calcium fluorescence, orexin A. inhibition, % at 5 µM. O43613. actives 0.43% (n = 330,000);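 active = inhibition above its plate's threshold, mean inhibition of all tested compounds on the plate plus 3 SD, cut at about 37% in these data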
TAAR1 ag confirm: human TAAR1 agonism, confirmed | shares compounds with TAAR1 agonist | CHO RD-HGA16 TAAR1, Fluo-8 calcium fluorescence; scaled: DMSO 0%, maximal phenethylamine 100% | activation, % at 3 µM | actives 82% (n = 2,400);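 active = activation above a cutoff set at the run's mean compound activation plus 3 SD, cut at about 39% in these data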
Ga16 ag counter: nonselective agonist in parental cells, TAAR1 agonist counter-screen; shares compounds with TAAR1 agonist; CHO-Ga16 parental, Fluo-8 calcium fluorescence; normalized to maximal ATP response, DMSO zero; activation, % at 3 µM; actives 50% (n = 2,400);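 active = activation above the run cutoff, the mean activation over all tested wells plus 3 SD, cut at about 12% in these data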
TAAR1 desensitize: counter-screen for human TAAR1 agonists: agonists that desensitize TAAR1 | actives 46% (n = 2,400) | inhibition, % at 3 µM | shares compounds with TAAR1 agonist | CHO RD-HGA16 hTAAR1, Fluo-8 calcium, beta-PEA response inhibition;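 active = inhibition above the run cutoff, the mean inhibition of all test compounds plus 3 SD, cut at about 49% in these data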;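 note: beta-PEA stimulus applied at its EC80; loss of beta-PEA calcium signal after compound pretreatment read as receptor desensitization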
Ga16 antag count: counter-screen for TAAR1 agonists: nonselective Ga16 antagonists; inhibition, % at 3 µM; shares compounds with TAAR1 agonist; actives 39% (n = 2,400); CHO-Ga16 ATP-induced calcium, Fluo-8 fluorescence;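 active = inhibition above the plate's mean compound inhibition plus 3 SD, computed per plate, cut at about 22% in these data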
Of the large screens only hits and unclear results are named; the others gave an inactive call (follow-up assays come after a bar, where shown). An excerpt weighted towards active compounds, which were near 4.3% of everything screened.

COC(=O)[C@]12C[C@H](CC(=O)N3CCCC3)C(=O)N(Cc3ccccc3)C1=C[C@H](C(C)(C)C)O[C@@H]2C	none (no result: CHO parental Ca, OX1R antag-1, OX1R antag-2)
CC(/C=C/c1cccc([N+](=O)[O-])c1)=N/NC(=O)c1cccnc1	none
CC1NC(C)c2c(ccc3ccccc23)O1 (configuration not stated)	none (no result: TAAR1 antagonist, CHO parental Ca, OX1R antag-1, TAAR1 agonist, OX1R antag-2) | Ga16 ag counter inactive | Ga16 antag count inactive
CCOc1cc(CN2CCC(N3CCC(C(=O)NC4CC4)CC3)CC2)ccc1O	none (no result: CHO parental Ca, OX1R antag-1, OX1R antag-2)
COC(=O)[C@H](CCSC)NC(=O)NCCc1ccccc1F	TAAR1 agonist 47 | TAAR1 ag confirm 53 | Ga16 ag counter inactive | TAAR1 desensitize inactive | Ga16 antag count inactive
O=C(NCCc1cccs1)C1CC(c2ccccc2[N+](=O)[O-])=NO1 (configuration not stated)	TAAR1 agonist 46 | TAAR1 ag confirm 57 | Ga16 ag counter inactive | TAAR1 desensitize inactive | Ga16 antag count inactive
CCOc1ccc2nc(NC(=O)C(NS(=O)(=O)c3cccs3)C(C)C)sc2c1 (configuration not stated)	none (no result: TAAR1 antagonist, GalR3 antag, TAAR1 agonist)
COCCNc1ncnc2c1ncn2[C@H]1CN(CCc2ccccc2)C[C@@H](CO)O1	TAAR1 agonist 46 (no result: CHO parental Ca, OX1R antag-1, OX1R antag-2) | TAAR1 ag confirm 48 | Ga16 ag counter inactive | TAAR1 desensitize inactive | Ga16 antag count inactive
Cc1ccc(S(=O)(=O)n2nc(OC(=O)c3cccs3)cc2N)cc1	TAAR1 agonist 92 | TAAR1 ag confirm 65 | Ga16 ag counter 33 | TAAR1 desensitize inactive | Ga16 antag count inactive
CCOCCCN(C)C1CCN(S(=O)(=O)c2csc(C(N)=O)c2)CC1	none
CC1(C)CC(=O)C2=C(C1)c1c(ccc3ccccc13)NC2c1cc([N+](=O)[O-])cc([N+](=O)[O-])c1O (configuration not stated)	none
COC(=O)c1ccc(NC(=S)NCCc2ccccc2)cc1	TAAR1 antagonist 53.8, TAAR1 agonist 73.1 | TAAR1 ag confirm 81.9 | Ga16 ag counter 11.9 | TAAR1 desensitize 77.4 | Ga16 antag count 28.3
COc1cc(/C=C(\C#N)c2nc3ccc(C)cc3[nH]2)c([N+](=O)[O-])cc1OC	TAAR1 agonist 47 | TAAR1 ag confirm inactive | Ga16 ag counter 30 | TAAR1 desensitize inactive | Ga16 antag count inactive
CCCCN(C(=O)CCC(=O)Nc1cc(C)on1)C(C(=O)NC1CCCC1)c1ccc(OCC)cc1 (configuration not stated)	none
O=C(NCCc1ccccc1)c1nc2nc(-c3cccs3)cc(C(F)(F)F)n2n1	TAAR1 antagonist 84.0, TAAR1 agonist 83.7 | TAAR1 ag confirm 91.0 | Ga16 ag counter inactive | TAAR1 desensitize 90.5 | Ga16 antag count inactive
CCOc1ccc(/C=N/NC(=O)c2nnn(-c3nonc3N)c2-c2cccs2)cc1	TAAR1 antagonist 70, TAAR1 agonist 125 | TAAR1 ag confirm 120 | Ga16 ag counter 91 | TAAR1 desensitize 76 | Ga16 antag count 46
Cc1c(C(=O)NCc2ccc3c(c2)OCO3)oc2ccc(Br)cc12	none
CC(=O)Nc1ccc(NC(=O)c2nc(S(=O)(=O)Cc3cccc(C)c3)ncc2Cl)cc1	none
O=C(C1CCN(c2ncnc3c2sc2cccc(F)c23)CC1)N1CCCC1	none
Oc1ccc(C2C[C@H]3CC[C@@H]2C3)cc1O (some centres not stated)	none
O=C(NCCc1ccccc1)c1ccc(CS(=O)(=O)Cc2ccccc2F)o1	TAAR1 agonist 55 | TAAR1 ag confirm 83 | Ga16 ag counter inactive | TAAR1 desensitize 66 | Ga16 antag count inactive
